Series [1] deals with T1, N-formyl peptide receptor 2 (Homo sapiens, UniProt P25090).
T1 sequence (P25090 whole entry): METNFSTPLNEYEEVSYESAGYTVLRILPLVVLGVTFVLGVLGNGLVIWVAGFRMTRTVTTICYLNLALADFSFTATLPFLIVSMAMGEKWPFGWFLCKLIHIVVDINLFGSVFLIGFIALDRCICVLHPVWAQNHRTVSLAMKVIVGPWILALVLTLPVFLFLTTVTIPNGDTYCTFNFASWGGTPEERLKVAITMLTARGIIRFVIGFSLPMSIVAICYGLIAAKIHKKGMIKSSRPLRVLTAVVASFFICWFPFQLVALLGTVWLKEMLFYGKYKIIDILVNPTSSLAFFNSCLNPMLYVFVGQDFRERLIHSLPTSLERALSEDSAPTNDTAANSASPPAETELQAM
As to the kind of experiment: Agonist activity at human FPR2 expressed in HEK 293 cells co-expressing Galpha15 measured every 1.5 sec for 80 sec by Fluo-4 NW staining based scanning fluorometric method. The format is cell-based, HEK293. The essentials: (§1)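 HEK293 cells were transiently co-transfected with FPR plus Gα15 (Lipofectamine 2000), then reseeded after 24 h on poly-D-lysine plates and grown one more day. Cells were loaded with Fluo-4 NW for 45 min at 37°C. Compound was added and fluorescence (ex 485/em 525 nm) read for 80 s at 1.5 s intervals. Response = maximal peak minus basal.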

The target of series [2] is T2, fMet-Leu-Phe receptor (Homo sapiens, UniProt P21462).
T2 sequence (P21462 whole entry): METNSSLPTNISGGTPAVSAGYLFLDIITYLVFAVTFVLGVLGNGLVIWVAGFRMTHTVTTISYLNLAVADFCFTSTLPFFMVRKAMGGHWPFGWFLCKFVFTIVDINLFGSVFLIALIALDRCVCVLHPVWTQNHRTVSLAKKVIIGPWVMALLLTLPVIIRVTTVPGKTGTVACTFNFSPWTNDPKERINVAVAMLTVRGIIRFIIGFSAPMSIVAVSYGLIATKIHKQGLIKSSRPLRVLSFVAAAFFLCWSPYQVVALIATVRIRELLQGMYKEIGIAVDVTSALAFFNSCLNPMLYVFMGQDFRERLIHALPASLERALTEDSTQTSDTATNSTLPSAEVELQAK
Kind of series: Agonist activity at human FPR1 expressed in HEK 293 cells co-expressing Galpha15 measured every 1.5 sec for 80 sec by Fluo-4 NW staining based scanning fluorometric method. The format is cell-based, HEK293.

Series [3] addresses T3, Formyl peptide receptor 2 (Mus musculus, UniProt O88536).
T3 sequence (O88536 whole entry): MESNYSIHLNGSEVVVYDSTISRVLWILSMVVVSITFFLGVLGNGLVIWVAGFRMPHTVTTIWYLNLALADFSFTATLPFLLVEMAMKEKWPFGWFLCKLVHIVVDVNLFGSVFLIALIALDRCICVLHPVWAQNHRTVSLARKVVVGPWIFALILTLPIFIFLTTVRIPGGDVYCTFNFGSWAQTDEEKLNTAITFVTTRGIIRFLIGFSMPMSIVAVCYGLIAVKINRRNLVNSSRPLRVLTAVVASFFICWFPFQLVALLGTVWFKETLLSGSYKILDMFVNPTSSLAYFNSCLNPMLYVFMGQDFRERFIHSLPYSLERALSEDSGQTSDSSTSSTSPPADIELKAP
As to the kind of experiment: Agonist activity at mouse FPR2 expressed in HEK 293 cells co-expressing Galpha15 measured every 1.5 sec for 80 sec by Fluo-4 NW staining based scanning fluorometric method. The format is cell-based, HEK293. The essentials: as §1

A short description of series [4]: In vivo […] in mouse assessed as reduction in LPS-induced neutrophil infiltration in BALF cells at 1 mg/kg, po relative to control. The format is functional. The essentials:
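Mice were given LPS and dosed orally at 1 mg/kg. Neutrophils in BALF were counted, and percent inhibition was calculated.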

The target in series [5] is Cytochrome P450 3A4 (Homo sapiens, UniProt P08684). Kind of series: Inhibition of recombinant human CYP3A4. The format is ADME.
In series [6] the target is T1, N-formyl peptide receptor 2. Kind of series: Agonist activity at human FPR2 expressed in CHO-K1 cells assessed as stimulation of beta-arrestin recruitment. The class given is cell-based. Background: Arrestin recruitment assays detect the binding of arrestin to an activated receptor.
A short description of series [7]: Volume of distribution at steady state in Crl:CD1(ICR) mouse at 0.5 mg/kg, iv by LC-MS/MS analysis. The format is ADME, organism-based. To be noted: in vivo, read-out: Vdss. The method in brief:
(§2)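 Male animals received intravenous solution in DMSO/PEG400/saline (5/47.5/47.5). EDTA plasma was extracted with methanol/acetonitrile (1:1) plus internal standard and quantified by LC-MS/MS. AUC0-inf was calculated by the trapezoidal rule with terminal-phase kel extrapolation.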

The nature of series [8]: Volume of distribution at steady state in cynomolgus monkey at 1 mg/kg, iv by LC-MS/MS analysis. The class given is ADME, organism-based, Macaca fascicularis. To be noted: in vivo, read-out: Vdss. The method in brief: as §2
A short description of series [9]: Total clearance in cynomolgus monkey at 1 mg/kg, iv by LC-MS/MS analysis. The class given is ADME, organism-based, Macaca fascicularis. Particulars: in vivo. The method in brief:
as §2

Series [10] in a line: Cmax in BALB/cCrSlc mouse at 1 mg/kg, po by LC-MS/MS analysis. The class given is ADME, organism-based. Set-up: route oral, dose 1 mg/kg. Particulars: in vivo. The essentials: (§3)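 Male animals dosed orally with a suspension in 0.5% MC. Blood was taken into EDTA 2K capillaries and plasma was stored frozen. Plasma was mixed with methanol/acetonitrile (1:1) plus internal standard, centrifuged, and drug was measured by LC-MS/MS. AUC0-inf was obtained by the trapezoidal rule, extrapolated with kel from the terminal phase. t1/2 = ln2/kel.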

The nature of series [11]: Cmax in cynomolgus monkey at 3 mg/kg, po by LC-MS/MS analysis. Particulars: in vivo. The class given is ADME, organism-based, Macaca fascicularis. Set-up: route oral, dose 3 mg/kg. The essentials: as §3
A short description of series [12]: Half life in Crl:CD(SD) rat at 1 mg/kg, po by LC-MS/MS analysis. The class given is ADME, organism-based. Particulars: in vivo. The method in brief:
as §3

The nature of series [13]: Half life in Beagle dog at 1 mg/kg, po by LC-MS/MS analysis. To be noted: in vivo. The format is ADME, organism-based, Canis lupus familiaris. The essentials: as §3
Series [14] can be described thus: Half life in cynomolgus monkey at 3 mg/kg, po by LC-MS/MS analysis. The format is ADME, organism-based, Macaca fascicularis. To be noted: in vivo. The method in brief:
as §3

Series [15] is described as follows: Oral bioavailability in BALB/cCrSlc mouse at 1 mg/kg by LC-MS/MS analysis. The class given is ADME, organism-based. To be noted: in vivo. The essentials:
(§4)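 Oral bioavailability = (AUC0-inf,po/dose po)/(AUC0-inf,iv/dose iv) × 100. Oral dosing used a 0.5% MC suspension. IV dosing used a DMSO/PEG400/saline (5/47.5/47.5) solution, with CD1(ICR) mice for the iv arm. Plasma drug levels were measured by LC-MS/MS after methanol/acetonitrile extraction with internal standard.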

A short description of series [16]: Oral bioavailability in Beagle dog at 1 mg/kg by LC-MS/MS analysis. The class given is ADME, organism-based, Canis lupus familiaris. To be noted: in vivo.
A short description of series [17]: Oral bioavailability in cynomolgus monkey at 3 mg/kg by LC-MS/MS analysis. The class given is ADME, organism-based, Macaca fascicularis. Particulars: in vivo. The essentials:
as §4

Series [18] in a line: Clearance in rat liver microsome at 0.1 umol/l and measured for 60 mins by LC-MS/MS analysis. The class given is ADME. Particulars: microsomes, 1 h, 0.1 µM, dose 0.1 µmol/L. The essentials: (§5)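 Liver microsomes (1 mg protein/mL final) with an NADPH regenerating system were preincubated 5 min at 37°C, then given 0.1 µmol/L compound. Samples were taken at 0-60 min, quenched in methanol/acetonitrile with internal standard, and analysed by LC-MS/MS. Runs were in triplicate. kel came from 5-30 min points. CLint = kel/protein concentration (mL/min/mg protein).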
(In general: Microsomes from liver hold many membrane-bound enzymes, among them those of drug oxidation.)

Series [19] in a line: Clearance in dog liver microsome at 0.1 umol/l and measured for 60 mins by LC-MS/MS analysis. The format is ADME, Canis lupus familiaris. Particulars: microsomes, 1 h, 0.1 µM, dose 0.1 µmol/L. The method in brief: as §5
Series [20] can be described thus: Clearance in monkey liver microsome at 0.1 umol/l and measured for 60 mins by LC-MS/MS analysis. Particulars: rhesus monkey, microsomes, 1 h, 0.1 µM, dose 0.1 µmol/L. The class given is ADME, Macaca mulatta. The essentials:
as §5

Sequence of Cytochrome P450 3A4 (P08684 whole entry): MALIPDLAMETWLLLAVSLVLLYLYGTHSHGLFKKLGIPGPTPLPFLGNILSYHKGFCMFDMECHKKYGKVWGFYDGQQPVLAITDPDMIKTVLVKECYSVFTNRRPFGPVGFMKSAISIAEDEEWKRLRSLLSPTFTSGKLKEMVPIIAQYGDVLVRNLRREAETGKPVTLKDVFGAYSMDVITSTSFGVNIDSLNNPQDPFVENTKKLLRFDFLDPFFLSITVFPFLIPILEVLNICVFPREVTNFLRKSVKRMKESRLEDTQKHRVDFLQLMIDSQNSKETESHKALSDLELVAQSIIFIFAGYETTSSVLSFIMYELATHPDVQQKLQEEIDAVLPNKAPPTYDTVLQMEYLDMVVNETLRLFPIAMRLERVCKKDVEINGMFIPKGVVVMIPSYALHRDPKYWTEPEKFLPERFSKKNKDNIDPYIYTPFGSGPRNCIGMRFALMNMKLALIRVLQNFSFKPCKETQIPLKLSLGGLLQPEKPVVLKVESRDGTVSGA

In general, EC50 refers to the concentration giving half of the maximal effect. As a reminder, the inhibition in vivo is the relative decrease from the control value, in per cent. The IC50 is the concentration at which inhibition is half-maximal. Usually clearance stands for the volume of plasma or blood freed of the substance per unit of time. For orientation: Cmax means the maximum level reached in the sampled fluid or tissue. By half-life is commonly meant the time needed for the level to fall by half in the phase considered. One may read the bioavailability as dose-corrected exposure relative to a reference, in per cent. Consider `COc1cc(F)c([C@@H]2CNC(=O)[C@H]2NC(=O)Nc2ccccc2)c(F)c1` [BMS-986235], for which the EC50 in series [1] was determined as 0.41 nM; in series [2] it was 2800 nM; in [3] it was 3.4 nM; in series [6], 130 nM. Further, the inhibition in vivo at 1 mg/kg in [4] was found to be 88%. Besides, the IC50 in series [5] was more than 20000 nM. Besides, the results for the Vd in series [7] and in series [8] were 3.5 L/kg and 1.2 L/kg, respectively. For the same molecule, in series [9], the clearance was determined as 12 mL/min/kg. In addition, the Cmax in series [10] was 160 nM; in series [11] it was 800 nM. Also, the results for the half-life in [12], in [13] and in [14] were 3.8 h, 2.5 h and 5 h, respectively. The bioavailability in series [15] worked out at 24%; in series [16] it was 50%; in series [17] it was 49%. Further, the CLH was 21 µL/min/mg in series [18], 42 µL/min/mg in [19] and 30 µL/min/mg in series [20].

The values are drawn from ChEMBL document CHEMBL4725241, “Discovery of BMS-986235/LAR-1219: A Potent Formyl Peptide Receptor 2 (FPR2) Selective Agonist for the Prevention of Heart Failure” (J Med Chem, 2020).
